Experimental data: ChEMBL document CHEMBL3259701, “Siderophore receptor-mediated uptake of lactivicin analogues in gram-negative bacteria” (J Med Chem, 2014)
In brackets after ≈: the same amount, converted by molar mass.

How the values were obtained:
Pseudomonas aeruginosa [1] = experiment: Antibacterial activity against Pseudomonas aeruginosa PAO1 harboring siderophore receptor piuA and pirA double mutant in Mueller-Hinton broth medium by CLSI broth microdilution method; format: functional
Method in brief: (§1)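 MIC by CLSI broth microdilution in standard Mueller Hinton broth. Tested against wild-type P. aeruginosa PAO1 and an isogenic panel lacking one or more siderophore receptors.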

Pseudomonas aeruginosa [2] = experiment: Antibacterial activity against Pseudomonas aeruginosa PAO1 harboring siderophore receptor pirA and pfeA double mutant in Mueller-Hinton broth medium by CLSI broth microdilution method; format: functional; method in brief: as §1
Pseudomonas aeruginosa [3] = experiment: Antibacterial activity against Pseudomonas aeruginosa PAO1 harboring siderophore receptor piuA, pfeA and pirA mutant in Mueller-Hinton broth medium by CLSI broth microdilution method; format: functional; method in brief: as §1
Pseudomonas aeruginosa [4] = experiment: Ratio of MIC for Pseudomonas aeruginosa PAO1 harboring siderophore receptor pirA mutant to MIC for wild type Pseudomonas aeruginosa PAO1 in Mueller-Hinton broth medium by CLSI broth microdilution method; format: functional
Method in brief: (§2)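 Receptor-deficient PAO1 strain MIC divided by parent PAO1 MIC. Both MICs were obtained by CLSI broth microdilution in standard Mueller Hinton broth. A shift greater than 4× was taken to indicate that the deleted receptor(s) take part in drug uptake.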

Pseudomonas aeruginosa [5] = experiment: Ratio of MIC for Pseudomonas aeruginosa PAO1 harboring siderophore receptor fptA mutant to MIC for wild type Pseudomonas aeruginosa PAO1 in Mueller-Hinton broth medium by CLSI broth microdilution method; format: functional; method in brief: as §2
Pseudomonas aeruginosa [6] = experiment: Antibacterial activity against Pseudomonas aeruginosa PAO1 in medium containing low-Fe by CLSI broth microdilution method; format: functional
Method in brief: (§3)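 MIC by CLSI broth microdilution in a modified Mueller Hinton broth depleted of iron to mimic the low-iron in vivo environment. Tested against PAO1 and isogenic strains lacking one or more siderophore receptors.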

Pseudomonas aeruginosa [7] = experiment: Antibacterial activity against Pseudomonas aeruginosa PAO1 harboring siderophore receptor piuA mutant in medium containing low-Fe by CLSI broth microdilution method; format: functional; method in brief: as §3
Pseudomonas aeruginosa [8] = experiment: Antibacterial activity against Pseudomonas aeruginosa PAO1 harboring siderophore receptor piuA and fpvA double mutant in medium containing low-Fe by CLSI broth microdilution method; format: functional; method in brief: as §3
Pseudomonas aeruginosa [9] = experiment: Antibacterial activity against Pseudomonas aeruginosa PAO1 harboring siderophore receptor piuA and fptA double mutant in medium containing low-Fe by CLSI broth microdilution method; format: functional; method in brief: as §3
Pseudomonas aeruginosa [10] = experiment: Antibacterial activity against Pseudomonas aeruginosa PAO1 harboring siderophore receptor piuA and pirA double mutant in medium containing low-Fe by CLSI broth microdilution method; format: functional; method in brief: as §3
Pseudomonas aeruginosa [11] = experiment: Antibacterial activity against Pseudomonas aeruginosa PAO1 harboring siderophore receptor piuA and pfeA double mutant in medium containing low-Fe by CLSI broth microdilution method; format: functional; method in brief: as §3
Pseudomonas aeruginosa [12] = experiment: Antibacterial activity against Pseudomonas aeruginosa PAO1 harboring siderophore receptor piuA, pfeA and pirA mutant in medium containing low-Fe by CLSI broth microdilution method; format: functional; method in brief: as §3
Pseudomonas aeruginosa [13] = experiment: Ratio of MIC for Pseudomonas aeruginosa PAO1 harboring siderophore receptor pirA mutant to MIC for wild type Pseudomonas aeruginosa PAO1 in medium containing low-Fe by CLSI broth microdilution method; format: functional
Method in brief: (§4)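 Ratio of strain MIC to PAO1 MIC. Both MICs were obtained by CLSI broth microdilution in iron-depleted modified Mueller Hinton broth. A shift greater than 4× versus the parent was read as the deleted receptor(s) taking part in uptake.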

Pseudomonas aeruginosa [14] = experiment: Ratio of MIC for Pseudomonas aeruginosa PAO1 harboring siderophore receptor fptA mutant to MIC for wild type Pseudomonas aeruginosa PAO1 in medium containing low-Fe by CLSI broth microdilution method; format: functional; method in brief: as §4
Pseudomonas aeruginosa [15] = experiment: Ratio of MIC for Pseudomonas aeruginosa PAO1 harboring siderophore receptor piuA and pirA double mutant in MHB medium to MIC for Pseudomonas aeruginosa PAO1 harboring siderophore receptor piuA and pirA double mutant in medium containing low-Fe by CLSI broth microdilution method; format: functional
Pseudomonas aeruginosa [16] = experiment: Ratio of MIC for Pseudomonas aeruginosa PAO1 harboring siderophore receptor piuA and pfeA double mutant in MHB medium to MIC for Pseudomonas aeruginosa PAO1 harboring siderophore receptor piuA and pfeA double mutant in medium containing low-Fe by CLSI broth microdilution method; format: functional
Pseudomonas aeruginosa [17] = experiment: Antibacterial activity against Pseudomonas aeruginosa PAO1 in medium containing aztreonam and low-Fe by CLSI broth microdilution method; format: functional
Pseudomonas aeruginosa [18] = experiment: Antibacterial activity against Pseudomonas aeruginosa PAO1 harboring siderophore receptor piuA and pirA double mutant in medium containing aztreonam and low-Fe by CLSI broth microdilution method; format: functional
Pseudomonas aeruginosa [19] = experiment: Antibacterial activity against Pseudomonas aeruginosa PAO1 harboring siderophore receptor pirA and pfeA double mutant in medium containing aztreonam and low-Fe by CLSI broth microdilution method; format: functional
Pseudomonas aeruginosa [20] = experiment: Antibacterial activity against Pseudomonas aeruginosa PAO1 harboring siderophore receptor piuA, pfeA and pirA mutant in medium containing aztreonam and low-Fe by CLSI broth microdilution method; format: functional
Pseudomonas aeruginosa [21] = experiment: Ratio of MIC for Pseudomonas aeruginosa PAO1 harboring siderophore receptor fpvA mutant to MIC for wild type Pseudomonas aeruginosa PAO1 in medium containing aztreonam and low-Fe by CLSI broth microdilution method; format: functional
Pseudomonas aeruginosa [22] = experiment: Ratio of MIC for Pseudomonas aeruginosa PAO1 harboring siderophore receptor piuA and fptA double mutant to MIC for wild type Pseudomonas aeruginosa PAO1 in medium containing aztreonam and low-Fe by CLSI broth microdilution method; format: functional
Pseudomonas aeruginosa [23] = experiment: Ratio of MIC for Pseudomonas aeruginosa PAO1 harboring siderophore receptor piuA and pirA double mutant to MIC for wild type Pseudomonas aeruginosa PAO1 in medium containing aztreonam and low-Fe by CLSI broth microdilution method; format: functional
Pseudomonas aeruginosa [24] = experiment: Ratio of MIC for Pseudomonas aeruginosa PAO1 harboring siderophore receptor piuA, pfeA and pirA mutant to MIC for wild type Pseudomonas aeruginosa PAO1 in medium containing aztreonam and low-Fe by CLSI broth microdilution method; format: functional
Escherichia coli [25] = experiment: Antibacterial activity against Escherichia coli DH5alpha expressing beta-lactamase TEM-1 by CLSI broth microdilution method; format: functional; conditions: DH5[alpha]
Escherichia coli [26] = experiment: Antibacterial activity against Escherichia coli DH5alpha expressing beta-lactamase TEM-24 by CLSI broth microdilution method; format: functional; conditions: DH5[alpha]
Escherichia coli [27] = experiment: Antibacterial activity against Escherichia coli DH5alpha expressing beta-lactamase VIM-2 by CLSI broth microdilution method; format: functional; conditions: DH5[alpha]
Escherichia coli [28] = experiment: Antibacterial activity against Escherichia coli DH5alpha expressing beta-lactamase NDM-1 by CLSI broth microdilution method; format: functional; conditions: DH5[alpha]
Escherichia coli [29] = experiment: Antibacterial activity against Escherichia coli DH5alpha expressing beta-lactamase OXA-24/40 by CLSI broth microdilution method; format: functional; conditions: DH5[alpha]
Pseudomonas aeruginosa [30] = experiment: Antibacterial activity against Pseudomonas aeruginosa 1091-05 by CLSI broth microdilution method; format: functional
Klebsiella pneumoniae = experiment: Antibacterial activity against Klebsiella pneumoniae KP-3700 by CLSI broth microdilution method; format: functional
Acinetobacter baumannii = experiment: Antibacterial activity against Acinetobacter baumannii AB-3167 by CLSI broth microdilution method; format: functional
[31] = target: Penicillin-binding protein 1A (Pseudomonas aeruginosa PAO1, UniProt Q07806); experiment: Displacement of fluorescent Bocillin FL from N-terminal His tagged Pseudomonas aeruginosa PAO1 PBP1a (residues 36 to 822) expressed in Escherichia coli BL21 (Gold cells)
Sequence of Penicillin-binding protein 1A (Q07806 whole entry, the tested form may be a part): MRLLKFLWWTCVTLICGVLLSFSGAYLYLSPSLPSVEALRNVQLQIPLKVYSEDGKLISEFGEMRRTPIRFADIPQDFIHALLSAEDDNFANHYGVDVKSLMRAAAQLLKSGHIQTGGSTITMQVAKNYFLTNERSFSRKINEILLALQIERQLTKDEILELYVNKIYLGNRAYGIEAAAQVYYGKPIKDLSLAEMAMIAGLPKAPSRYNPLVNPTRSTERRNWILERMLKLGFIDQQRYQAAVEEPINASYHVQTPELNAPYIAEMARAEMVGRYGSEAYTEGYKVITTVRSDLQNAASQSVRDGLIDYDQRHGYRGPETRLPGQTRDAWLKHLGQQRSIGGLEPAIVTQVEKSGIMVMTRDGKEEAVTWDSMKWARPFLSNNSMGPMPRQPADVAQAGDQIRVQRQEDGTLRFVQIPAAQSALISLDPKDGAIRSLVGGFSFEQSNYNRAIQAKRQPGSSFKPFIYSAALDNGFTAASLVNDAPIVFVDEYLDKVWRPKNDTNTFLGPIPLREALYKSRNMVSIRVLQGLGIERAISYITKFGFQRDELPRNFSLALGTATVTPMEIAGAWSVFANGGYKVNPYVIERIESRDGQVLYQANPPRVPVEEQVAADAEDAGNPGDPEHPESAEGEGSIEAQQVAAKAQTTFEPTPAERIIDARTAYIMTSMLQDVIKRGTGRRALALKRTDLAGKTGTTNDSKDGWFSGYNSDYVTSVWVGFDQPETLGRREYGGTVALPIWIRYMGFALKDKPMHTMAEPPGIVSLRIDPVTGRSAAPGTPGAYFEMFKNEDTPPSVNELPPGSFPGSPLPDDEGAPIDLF

Pseudomonas aeruginosa [32] = experiment: Ratio of MIC for Pseudomonas aeruginosa PAO1 harboring siderophore receptor pirA and pfeA double mutant to MIC for wild type Pseudomonas aeruginosa PAO1 in Mueller-Hinton broth medium by CLSI broth microdilution method; format: functional; method in brief: as §2
Pseudomonas aeruginosa [33] = experiment: Antibacterial activity against Pseudomonas aeruginosa PAO1 harboring siderophore receptor fpvA mutant in Mueller-Hinton broth medium by CLSI broth microdilution method; format: functional; method in brief: as §1

CC(C)(O/N=C(\C(=O)N[C@H]1CON(C2(C(=O)O)C[C@H](N3C(=O)c4cc(O)c(O)cc4C3=O)C(=O)O2)C1=O)c1csc(N)n1)C(=O)O (stereo not given in full)
MIC (Pseudomonas aeruginosa [1]): 16 µg/mL (≈ 24.1 µM)
MIC (Pseudomonas aeruginosa [2]): 0.5 µg/mL (≈ 0.755 µM)
MIC (Pseudomonas aeruginosa [3]): 16 µg/mL (≈ 24.1 µM)
Ratio (Pseudomonas aeruginosa [4]): 1
Ratio (Pseudomonas aeruginosa [5]): 8
MIC (Pseudomonas aeruginosa [6]): ≤ 0.03 µg/mL
MIC (Pseudomonas aeruginosa [7]): 0.125 µg/mL (≈ 0.189 µM)
MIC (Pseudomonas aeruginosa [8]): 0.25 µg/mL (≈ 0.377 µM)
MIC (Pseudomonas aeruginosa [9]): 0.5 µg/mL (≈ 0.755 µM)
MIC (Pseudomonas aeruginosa [10]): 0.25 µg/mL (≈ 0.377 µM)
MIC (Pseudomonas aeruginosa [11]): 0.125 µg/mL (≈ 0.189 µM)
MIC (Pseudomonas aeruginosa [12]): 0.25 µg/mL (≈ 0.377 µM)
Ratio (Pseudomonas aeruginosa [13]): 1
Ratio (Pseudomonas aeruginosa [14]): >=2
Ratio (Pseudomonas aeruginosa [15]): 64
Ratio (Pseudomonas aeruginosa [16]): 64
MIC (Pseudomonas aeruginosa [17]): 4 µg/mL (≈ 6.04 µM)
MIC (Pseudomonas aeruginosa [18]): 4 µg/mL (≈ 6.04 µM)
MIC (Pseudomonas aeruginosa [19]): 4 µg/mL (≈ 6.04 µM)
MIC (Pseudomonas aeruginosa [20]): 4 µg/mL (≈ 6.04 µM)
Ratio (Pseudomonas aeruginosa [21]): 0.5
Ratio (Pseudomonas aeruginosa [22]): 1
Ratio (Pseudomonas aeruginosa [23]): 1
Ratio (Pseudomonas aeruginosa [24]): 1
MIC (Escherichia coli [25]): 0.06 µg/mL (≈ 0.0906 µM)
MIC (Escherichia coli [26]): 0.06 µg/mL (≈ 0.0906 µM)
MIC (Escherichia coli [27]): 0.015 µg/mL (≈ 0.0226 µM)
MIC (Escherichia coli [28]): 0.03 µg/mL (≈ 0.0453 µM)
MIC (Escherichia coli [29]): 0.03 µg/mL (≈ 0.0453 µM)
MIC (Pseudomonas aeruginosa [30]): 0.5 µg/mL (≈ 0.755 µM)
MIC (Klebsiella pneumoniae): 0.5 µg/mL (≈ 0.755 µM)
MIC (Acinetobacter baumannii): 0.06 µg/mL (≈ 0.0906 µM)
IC50 [31]: 30 nM
Ratio (Pseudomonas aeruginosa [32]): 1
MIC (Pseudomonas aeruginosa [33]): 16 µg/mL (≈ 24.1 µM)
